Assay results as given in ChEMBL document CHEMBL4219150, “Fragment-Based Approach to Targeting Inosine-5'-monophosphate Dehydrogenase (IMPDH) from Mycobacterium tuberculosis” (J Med Chem, 2018).

tested on: Mycobacterium tuberculosis; assay: Inhibition of Mycobacterium tuberculosis IMPDH deltaCBS mutant assessed as reduction in NADH production using IMP as substrate at 100 uM preincubated for 5 mins followed by substrate addition measured for 32 mins in presence of NAD+

Row | SMILES | inhibition
1 | O=C(CSc1ncc(-c2ccccc2)[nH]1)Nc1ccccc1 | < 5%
2 | O=C(O)CSc1nc(-c2ccccc2)c[nH]1 | < 5%
3 | O=C(CSc1nc(-c2ccc(Br)cc2)c[nH]1)Nc1ccc(-c2c[nH]cn2)cc1 | 20%
4 | O=C(CSc1nc(-c2ccccc2)c[nH]1)Nc1ccc2occc2c1 | 36%
5 | O=C(NCc1ncc(-c2ccc(Br)cc2)[nH]1)Nc1ccc(-c2c[nH]cn2)cc1 | 56%
6 | O=C(CSc1nc(-c2ccc(Br)cc2)c[nH]1)Nc1ccc2occc2c1 | 31%
7 | Brc1ccc(-c2c[nH]cn2)cc1 | < 5%
8 | CC(C)NC(=O)CSc1nc(-c2ccccc2)c[nH]1 | < 5%
9 | O=C(O)CSc1nc(-c2ccc(Br)cc2)c[nH]1 | < 5%
10 | O=C(CSc1nc(-c2ccc(Br)cc2)c[nH]1)Nc1ccccc1 | 13%
11 | O=C(CSc1nc(-c2ccccc2)c[nH]1)Nc1ccc(-c2c[nH]cn2)cc1 | 24%
12 | O=C(CSc1nc(-c2ccc(Br)cc2)c[nH]1)Nc1ccc(I)cc1 | 30%
13 | O=C(CSc1nc(-c2ccccc2)c[nH]1)Nc1ccc(I)cc1 | 46%

tested on: Mycobacterium tuberculosis; assay: Inhibition of Mycobacterium tuberculosis IMPDH deltaCBS mutant assessed as reduction in NADH production at 1 mM using IMP as substrate preincubated for 5 mins followed by substrate addition measured for 32 mins in presence of NAD+

Row | SMILES | inhibition
14 | CC1(C)Cc2cccc(CO)c2O1 | 99%
15 | COc1ccc2ccc(O)cc2c1 | 66%
16 | Nc1n[nH]c(-c2ccccc2)c1Br | 53%
17 | Clc1ccc(-c2cnc[nH]2)cc1 | 59%
18 | OCc1ccc2sccc2c1 | 53%
19 | Oc1ccc2ccc(O)cc2c1 | 77%
20 | Oc1cccc2ccccc12 | 68%
21 | O=C(O)c1cc2cccc(O)c2cc1O | 98%
22 | Cc1ccc(-c2nc(C(=O)O)cs2)cc1 | 88%
23 | N#Cc1c[nH]c2ccccc12 | 51%
24 | CC(=O)Nc1cc(C)ccc1O | 79%
25 | Brc1ccc(-c2c[nH]cn2)cc1 | 65%
26 | Oc1ccc2ccccc2c1 | 57%
27 | O=C(O)c1cc2sccc2s1 | 86%
28 | Nc1[nH]ncc1-c1cccc(Br)c1 | 50%
29 | O=C(O)c1ccccc1-n1cccc1 | 72%
30 | Nc1ccc(-n2ccnc2)cc1 | 64%

tested on: Mycobacterium tuberculosis; assay: Uncompetitive inhibition of Mycobacterium tuberculosis IMPDH deltaCBS mutant
Procedure, shortened: (§1)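 Enzyme was Mth IMPDH ΔCBS expressed in E. coli BL21(DE3) at 18°C with 500 µM IPTG, then Ni-IMAC purified, TEV-cleaved and run on gel filtration; assay buffer and 37°C conditions as in the activity assay. […] Initial rates were fit to uncompetitive or mixed inhibition equations, and the pattern was read from Lineweaver-Burk plots.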

Row | SMILES | alphaKi
31 | Cc1n[nH]c(C)c1S(=O)(=O)Nc1ccc2c[nH]nc2c1 | 0.22 µM
32 | O=C(C1CCCCC1)N1CCN(S(=O)(=O)c2ccc3cnccc3c2)CC1 | 0.12 µM

tested on: Mycobacterium tuberculosis; assay: (§2) Uncompetitive inhibition of Mycobacterium tuberculosis IMPDH deltaCBS mutant assessed as reduction in NADH production preincubated for 5 mins followed by substrate IMP addition at increasing concentration measured for 32 mins in presence of constant concentration of NAD+ by Lineweaver-Burk plot analysis

Row | SMILES | alphaKi
33 | COc1ccc(OC(C)C(=O)Nc2ccc(I)cc2)cc1 (stereo unspecified) | 0.86 µM

tested on: Mycobacterium tuberculosis; assay: Inhibition of Mycobacterium tuberculosis IMPDH deltaCBS mutant assessed as reduction in NADH production using IMP as substrate at 10 uM preincubated for 5 mins followed by substrate addition measured for 32 mins in presence of NAD+

Row | SMILES | inhibition
34 | CC(Oc1ccc(-c2cn(C)cn2)cc1)C(=O)Nc1nc(-c2ccc(Br)cc2)co1 (stereo unspecified) | 83%
35 | CC(Oc1ccc(-c2cn(C)cn2)cc1)C(=O)Nc1nc(-c2ccccc2)c[nH]1 (stereo unspecified) | 77%
36 | C[C@H](Oc1ccc(-c2cn(C)cn2)cc1)C(=O)Nc1nc(-c2ccc(Br)cc2)c[nH]1 | 99%
37 | CC(Oc1ccc(-c2cn(C)cn2)cc1)C(=O)Nc1nc(-c2ccc(Br)cc2)c[nH]1 (stereo unspecified) | 99%
38 | CC(Oc1ccc(-c2cn(C)cn2)cc1)C(=O)Nc1nc(-c2ccc(N3CCOCC3)cc2)c[nH]1 (stereo unspecified) | 94%
39 | CC(Oc1ccc(-c2cn(C)cn2)cc1)C(=O)Nc1ccc(I)cc1 (stereo unspecified) | 97%
40 | CC(Oc1ccc(-c2cn(C)cn2)cc1)C(=O)Nc1ccccc1 (stereo unspecified) | 4%
41 | COc1ccc(OC(C)C(=O)Nc2ccc(I)cc2)cc1 (stereo unspecified) | 92%
42 | COc1ccc(-c2c[nH]c(NC(=O)C(C)Oc3ccc(-c4cn(C)cn4)cc3)n2)cc1 (stereo unspecified) | 95%
43 | CC(Oc1ccc(-c2cn(C)cn2)cc1)C(=O)Nc1nc(-c2ccc(I)cc2)c[nH]1 (stereo unspecified) | 96%

tested on: Mycobacterium tuberculosis; assay: Uncompetitive inhibition of Mycobacterium tuberculosis IMPDH deltaCBS mutant expressed in Escherichia coli BL21(DE3) in presence of IMP and NAD+; procedure, shortened: as §1

Row | SMILES | alphaKi
44 | C=C(C)c1cccc(C(C)(C)NC(=O)Nc2ccc(Cl)c(C(=O)N(C)C)c2)c1 | 0.009 µM
45 | COc1c(C)c2c(c(O)c1C/C=C(\C)Cn1cc(COC[C@H]3O[C@@H](n4cnc5c(N)ncnc54)[C@H](O)[C@@H]3O)nn1)C(=O)OC2 | 1 µM

tested on: Mycobacterium tuberculosis; assay: as §2, with “Mixed-type” for “Uncompetitive”

Row | SMILES | alphaKi
46 | Cc1ccc(-c2nc(C(=O)O)cs2)cc1 | 398 µM
